Hits are enriched below; roughly 4.8% of the tested compounds scored in any of these assays.
FLuc act counter: firefly luciferase counter-screen for stimulation assays; 200,000 tested, under 10 active; P08659; ATPlite luciferase biochemical, luminescence, 10 min; 0 = ATP-free wells, 1 = DMSO control; AID 1027; activation factor at 10 µM;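 active = luciferase activation factor, scaled between plate controls, of at least 2 with compound at 10 µM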
Target sequence (P08659 whole entry, looked up): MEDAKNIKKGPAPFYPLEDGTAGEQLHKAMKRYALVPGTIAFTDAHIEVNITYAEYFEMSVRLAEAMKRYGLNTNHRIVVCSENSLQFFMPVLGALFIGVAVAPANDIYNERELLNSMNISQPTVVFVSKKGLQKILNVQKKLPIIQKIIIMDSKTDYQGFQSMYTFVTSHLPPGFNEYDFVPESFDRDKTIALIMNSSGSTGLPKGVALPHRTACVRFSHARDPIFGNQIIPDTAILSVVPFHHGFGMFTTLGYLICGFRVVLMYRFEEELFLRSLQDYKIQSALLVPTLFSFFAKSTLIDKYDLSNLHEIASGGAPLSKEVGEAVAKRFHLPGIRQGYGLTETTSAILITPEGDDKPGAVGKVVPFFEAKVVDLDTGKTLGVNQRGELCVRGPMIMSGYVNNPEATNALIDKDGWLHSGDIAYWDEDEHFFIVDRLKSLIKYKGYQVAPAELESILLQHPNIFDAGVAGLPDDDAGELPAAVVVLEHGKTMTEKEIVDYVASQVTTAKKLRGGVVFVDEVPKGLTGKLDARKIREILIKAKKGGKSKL
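Assay system – cell-free luciferase reagent · Medium – PBS-based ATP solution · Dosing – test compounds dosed from 2 mM stocks in 100% DMSO · Timing – 10 min, room temperature · Technique – light output (luminescence) · Measure – luminescence gain marking luciferase activators · Controls – No-ATP low control, compound-free enzyme-plus-ATP high control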
NF-kB expr up: compounds increasing NF-kB expression in human neuronal cells; NF-kB reporter expression; stronger effect = higher value; fold change at 12.5 µM; actives 1.6% (n = 190,000); in the data active = fold change above about 3.3
FLuc inhib CS: Photinus pyralis luciferase inhibition counter-screen | P08659 | inhibition, % at 10 µM | actives 1.5% (n = 200,000) | ATPLite firefly luciferase biochemical luminescence, 10 min;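 active = inhibition above about 50% when tested at 10 µM, limit read from the data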
APP 5'UTR act: APP 5'UTR luciferase reporter activation. SH-SY5Y APP 5'UTR luciferase reporter, luminescence; zero percent = DMSO vehicle wells. activation, % at 2 µM. actives 1% (n = 190,000);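 active = activation above a set limit, based on mean plus 3 SD of controls, cut at about 140% in these data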
APP 5UTR inh: APP translation inhibition; SH-SY5Y APP 5'UTR-luciferase reporter, luminescence; inhibition, % at 2 µM; actives 0.82% (n = 190,000); AID 1285;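 active = inhibition above a set limit, derived from the sample mean plus 3 SD, cut at about 45% in these data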
STAT1 act: increases IFN-gamma driven STAT1 reporter signal; NIH 3T3 STAT1-luciferase reporter, luminescence; 100% = IFN-gamma alone, no compound; AID 932; actives 2.6% (n = 200,000); activation (% of control), % at 5.5 µM;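 active = activation above the screen-wide mean activation plus 3 SD, cut at about 130% in these data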;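 also: raw ratio to IFN-gamma control signal so 100% means no change and 0% no light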
Numbers without * were called inactive; nt = not tested or not shown.

SMILES	FLuc act counter	NF-kB expr up	FLuc inhib CS	APP 5'UTR act	APP 5UTR inh	STAT1 act
CCCCc1ccc(Nc2ncccc2C#N)cc1	0.8	2.4	25	105	-105	138*
Cc1ccc(-c2cc(C(=O)N/N=C/c3c[nH]c4ccccc34)[nH]n2)cc1	0.8	0.61	20	-76	76*	121
O=C(Nc1cccc(F)c1)c1ccc2c(c1)OCO2	0.7	3.5*	30	62	-62	118
CCCCC(=O)OCC(=O)c1ccc(OCC)cc1	0.5	1.3	53*	34	-34	95
Cc1cc(/C=C2/NC(=O)N(c3ccccc3)C2=O)c(C)n1C(C)C	0.7	1.3	26	62	-62	129*
CN(C)c1ccc(C=Nc2ccccc2)cc1	1	1.2	-1	-13	13	98
Cc1csc(NC(=O)[C@@H]2CCCN2C(=O)c2cccs2)n1	1	1.1	-4	8	-8	103
COc1ccc(C2CC(c3ccccc3)=NN2c2ccc(N)cc2)cc1 (configuration not stated)	1	1.4	-1	7	-7	141*
CC(=O)OCCNc1cc(SCc2ccco2)c2nonc2c1[N+](=O)[O-]	1.1	1.8	-5	-4	4	96
COC(=O)c1ccc(Nc2cc(C)nc(-c3ccccc3O)n2)cc1	1.1	1.4	-9	-30	30	113
CN(C)c1ccc(C=Nc2ccc(N(C)C)cc2)cc1	0.6	0.93	36	175*	-175	144*
c1ccc(OCc2nc(-c3ccncc3)no2)cc1	0.9	1.2	5	24	-24	123
Nc1ccc2nc(-c3cccs3)[nH]c2c1	0.6	1.3	38	41	-41	124
COc1cc(OC)cc(-c2nc3ccccc3c(=O)o2)c1	0.9	1.2	8	8	-8	100
Cc1cccc(OCc2nnc(SCC(=O)O)n2Cc2ccccc2)c1	1	1	-1	12	-12	101
CC1CCCC/C1=N\NC(=S)Nc1ccccc1 (configuration not stated)	1	1.4	-4	175*	-175	105
O=C(O)COc1ccc(/C=C/c2ccc3cccc([N+](=O)[O-])c3n2)cc1	0.5	0.89	50	10	-10	90
CCOP(=O)(OCC)C(NC(=O)Nc1ccc(Cl)cc1)C(=O)N(CC)CC (configuration not stated)	1.1	0.94	-5	6	-6	97
COc1ccccc1C1CC(=O)Nc2cc3c(cc21)OCCO3 (configuration not stated)	1	2.4	-2	-95	95*	96
COc1ccc(-n2ncc(N(C)n3cccc3)c(Cl)c2=O)cc1	0.5	3.7*	54*	133	-133	134*
CCOc1ccc(C(=O)NC2=NCCS2)cc1	0.5	2.7	52*	92	-92	139*
CC(=O)Oc1ccc(C(=O)NCCc2ccccc2)cc1	0.5	2.9	51*	127	-127	104
Cc1c(NC(=O)C(C)Sc2ccccc2)c(=O)n(-c2ccccc2)n1C (configuration not stated)	1.1	1.1	-7	-58	58*	103
O=C(/C=C/c1ccc2c(c1)OCO2)c1ccco1	0.4	1.5	58*	20	-20	109
Cc1cc(NC(c2ccc(Cl)cc2)c2ccc3cccnc3c2O)no1 (configuration not stated)	1.1	1.1	-10	-79	79*	104
SMILES	FLuc act counter	NF-kB expr up	FLuc inhib CS	APP 5'UTR act	APP 5UTR inh	STAT1 act
O=C(NNC1=NS(=O)(=O)c2ccccc21)c1ccc(Cl)cc1	0.2	1.5	84*	-1	1	95
N/C(=N\OC(=O)CC1CCCCC1)c1ccncc1	0.8	1.4	25	-3	3	105
Cc1ccc2nc(NC(=O)c3ccco3)sc2c1	0.1	1.8	90*	84	-84	45
O=C1c2ccccc2C(=O)N1Cc1cc(-c2ccccc2)no1	1	1.4	-2	8	-8	100
Cc1ccc(NC(=O)Nc2cccs2)nc1	0.8	1.9	16	35	-35	126
Cc1cccc(N=C2NN=C(c3ccc4c(c3)OCCO4)CS2)c1	0.2	0.94	81*	140*	-140	111
COc1ccc(C(=O)NCCC2=CCCCC2)cc1OC	1.1	1.9	-6	35	-35	117
Cc1ccc(S(=O)(=O)c2c(C)cc(C)nc2N2CCCC2)cc1	1.1	1.1	-8	-5	5	86
CN(C)c1ccc(C(=O)Nc2nc3c(s2)CCCC3)cc1	0.4	1.3	58*	131	-131	119
O=C(Nc1cccc(NC(=O)c2cccnc2)c1)c1cccnc1	1	0.45	-3	-13	13	94
O=C(Oc1ccccc1C(=O)Nc1ccccc1)c1ccc(Br)c([N+](=O)[O-])c1	1	1.3	4	-12	12	90
COc1ccc(C(=O)OC(C(=O)c2ccccc2)c2ccccc2)cc1 (configuration not stated)	1.1	0.86	-7	5	-4	97
CC(C)CCn1c(O)c(N=Nc2ccccn2)c2ccccc21	1	1.5	-2	7	-7	98
CC(C)C(=O)Nc1ccc(-c2csc(-c3ccccc3)n2)cc1	1	1.8	2	133	-133	142*
COc1nc(-c2ccccc2)ccc1-c1noc(-c2ccco2)n1	1	3.7*	-2	10	-10	145*
COC(=O)c1ccc(N=NN2CCCCC2)cc1	0.7	3.3*	26	151*	-151	140*
Cc1nnc(C)n1N	1	1.2	1	26	-26	99
CSc1ccc(/C=N/n2c(C)cc(C)cc2=O)cc1	0.8	2.4	24	19	-19	130*
CN1C(=O)CSc2ccc(NC(=O)N3CCc4ccccc43)cc21	1.1	1	-10	-3	2	90
CCOc1ccccc1NC(=O)CN(c1cc(C)cc(C)c1)S(=O)(=O)c1c(C)noc1C	1.1	0.97	-8	18	-18	102
CCOc1ccc(NC(=O)c2oc3ccccc3c2NC(=O)CC)cc1	1	5.1*	-4	64	-64	119
CC(C)(C)C(=O)Nc1nnc(Cc2ccccc2)s1	1	1.3	-4	-26	26	98
O=C(CSc1nnnn1-c1ccc(F)cc1)NCc1cccs1	1	1.1	0	15	-15	101
CCc1ccc2oc(-c3cccc(N)c3)nc2c1	0.1	3.9*	86*	110	-110	116

Source: PubChem BioAssay (several laboratories)
